Common to all, as to type: functional
In test [1] the test system is Cavia porcellus. In words: In vivo reversal activity versus ~90% block by rocuronium in guinea pig, expressed as % of maximum reversal at 0.5 umol/kg conc. The method in brief:
(§1)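 Male Dunkin-Hartley guinea pigs (600-900 g), anaesthetized ip with pentobarbitone 10 mg/kg plus urethane 1000 mg/kg, tracheotomized and ventilated. Continuous iv rocuronium infusion (~10 nmol kg-1 min-1) was raised to a steady 85-90% block. Increasing iv doses of agent were given cumulatively. ED50 = 50% recovery versus preblock twitch, by regression. Mean ± SEM of at least two experiments, or one.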

For test [2], the species on record is Mus musculus. The test is described as follows: In vitro reversal activity versus ~90% block by rocuronium in isolated mouse hemidiaphragm, expressed as % of maximum reversal at 3.6 uM conc.
For test [3], the species on record is Mus musculus. In words: In vitro reversal activity versus ~90% block by rocuronium in isolated mouse hemidiaphragm, expressed as effective conc.
The test system of test [4] is Cavia porcellus. The test is described as follows: In vivo reversal activity versus ~90% block by rocuronium in guinea pig. The method in brief: as §1
For test [5], the system named is Cavia porcellus. In words: In vivo reversal activity versus ~90% block by rocuronium in guinea pig, expressed as % of maximum reversal at 16 umol/kg conc. The method in brief: (§2)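 Male Dunkin-Hartley guinea pigs (600-900 g) anaesthetized ip with pentobarbitone 10 mg/kg plus urethane 1000 mg/kg, tracheotomized and artificially ventilated. Continuous iv rocuronium bromide infusion (~10 nmol kg-1 min-1) raised until steady-state twitch block of 85-90%. Increasing single iv doses of reversal agent given by a separate catheter. Max reversal is peak twitch recovery versus preblock height at highest dose tested; means ± SEM, n ≥ 2 or single experiment.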

For test [6], the species on record is Mus musculus. In words: In vitro reversal activity versus ~90% block by rocuronium in isolated mouse hemidiaphragm, expressed as % of maximum reversal at 18 uM conc.
Test [7] is filed under the species Mus musculus. The test is described as follows: In vitro reversal activity versus ~90% block by rocuronium in isolated mouse hemidiaphragm, expressed as % of maximum reversal at 5.4 uM conc.
Test [8] concerns Cavia porcellus. In words: In vivo reversal activity versus ~90% block by rocuronium in guinea pig, expressed as % of maximum reversal at 15 umol/kg conc. In outline:
as §2

In test [9] the test system is Cavia porcellus. In words: In vivo reversal activity versus ~90% block by rocuronium in guinea pig, expressed as % of maximum reversal at 0.3 umol/kg conc. The method in brief:
as §1

SMILES strings stand for the structures. Some results are limits rather than exact numbers.

What is called EC50 is the midpoint of the concentration-response curve. As usually defined, the ED50 is the dose at which the effect has come halfway, by size or by number of responders.

Turning to `O=S(=O)([O-])CCSCC1O[C@@H]2O[C@@H]3C(CSCCS(=O)(=O)[O-])O[C@H](O[C@@H]4C(CSCCS(=O)(=O)[O-])O[C@H](O[C@@H]5C(CSCCS(=O)(=O)[O-])O[C@H](O[C@@H]6C(CSCCS(=O)(=O)[O-])O[C@H](O[C@@H]7C(CSCCS(=O)(=O)[O-])O[C@H](O[C@@H]8C(CSCCS(=O)(=O)[O-])O[C@H](O[C@@H]9C(CSCCS(=O)(=O)[O-])O[C@H](O[C@H]1C(O)C2O)C(O)C9O)C(O)C8O)C(O)C7O)C(O)C6O)C(O)C5O)C(O)C4O)C(O)C3O.[Na+].[Na+].[Na+].[Na+].[Na+].[Na+].[Na+].[Na+]` (stereo partly specified), the results for the Max reversal in the test on Cavia porcellus [1] and in the test filed under Mus musculus [2] were 92.8% and 95.6%, respectively. In addition, the EC50 in the test filed under Mus musculus [3] stood at 3.6 µM. Besides, in the test on Cavia porcellus [4], the ED50 is 0.05 µmol/kg.
On to `O=C([O-])CSCC1O[C@@H]2O[C@@H]3C(CO)O[C@H](O[C@@H]4C(CO)O[C@H](O[C@@H]5C(CO)O[C@H](O[C@@H]6C(CO)O[C@H](O[C@@H]7C(CO)O[C@H](O[C@@H]8C(CO)O[C@H](O[C@@H]9C(CO)O[C@H](O[C@H]1C(O)C2O)C(O)C9O)C(O)C8O)C(O)C7O)C(O)C6O)C(O)C5O)C(O)C4O)C(O)C3O.[Na+]` (stereo partly specified), for which the Max reversal was determined as 96.5% in the test with Cavia porcellus [5] and 28.9% in the test filed under Mus musculus [6]. Besides, the EC50 in the test filed under Mus musculus [3] amounted to 60.8 µM. The ED50 in the test with Cavia porcellus [4] came out at 5.79 µmol/kg.
Regarding `O=C([O-])CSCC1O[C@@H]2O[C@@H]3C(CSCC(=O)[O-])O[C@H](O[C@@H]4C(CSCC(=O)[O-])O[C@H](O[C@@H]5C(CSCC(=O)[O-])O[C@H](O[C@@H]6C(CSCC(=O)[O-])O[C@H](O[C@@H]7C(CSCC(=O)[O-])O[C@H](O[C@@H]8C(CSCC(=O)[O-])O[C@H](O[C@@H]9C(CSCC(=O)[O-])O[C@H](O[C@H]1C(O)C2O)C(O)C9O)C(O)C8O)C(O)C7O)C(O)C6O)C(O)C5O)C(O)C4O)C(O)C3O.[Na+].[Na+].[Na+].[Na+].[Na+].[Na+].[Na+].[Na+]` (stereo partly specified), the results for the Max reversal in the test on Cavia porcellus [1] and in the test listed under Mus musculus [2] were 103.3% and 93.8%, respectively. The EC50 in the test filed under Mus musculus [3] turned out to be 1.2 µM. In the test with Cavia porcellus [4], the ED50 turned out to be 0.1 µmol/kg.
Turning to `O=C([O-])Cc1cccc(SCC2O[C@@H]3O[C@@H]4C(CO)O[C@H](O[C@@H]5C(CO)O[C@H](O[C@@H]6C(CO)O[C@H](O[C@@H]7C(CO)O[C@H](O[C@@H]8C(CO)O[C@H](O[C@@H]9C(CO)O[C@H](O[C@@H]%10C(CO)O[C@H](O[C@H]2C(O)C3O)C(O)C%10O)C(O)C9O)C(O)C8O)C(O)C7O)C(O)C6O)C(O)C5O)C(O)C4O)c1.[Na+]` (stereo partly specified), the figures for the Max reversal in the test on Cavia porcellus [5] and in the test listed under Mus musculus [6] were 92.8% and 30.4%, respectively. Moreover, the EC50 in the test listed under Mus musculus [3] is more than 18 µM. Moreover, the ED50 in the test with Cavia porcellus [4] was found to be 1.67 µmol/kg.
For the compound `O=C([O-])CCc1cccc(SCC2O[C@@H]3O[C@@H]4C(CSc5cccc(CCC(=O)[O-])c5)O[C@H](O[C@@H]5C(CSc6cccc(CCC(=O)[O-])c6)O[C@H](O[C@@H]6C(CSc7cccc(CCC(=O)[O-])c7)O[C@H](O[C@@H]7C(CSc8cccc(CCC(=O)[O-])c8)O[C@H](O[C@@H]8C(CSc9cccc(CCC(=O)[O-])c9)O[C@H](O[C@@H]9C(CSc%10cccc(CCC(=O)[O-])c%10)O[C@H](O[C@@H]%10C(CSc%11cccc(CCC(=O)[O-])c%11)O[C@H](O[C@H]2C(O)C3O)C(O)C%10O)C(O)C9O)C(O)C8O)C(O)C7O)C(O)C6O)C(O)C5O)C(O)C4O)c1.[Na+].[Na+].[Na+].[Na+].[Na+].[Na+].[Na+].[Na+]` (stereo partly specified), the Max reversal in the test with Cavia porcellus [5] is listed as 35.3%; in the test filed under Mus musculus [6], 65.2%. Besides, in the test listed under Mus musculus [3], the EC50 is 14.8 µM. For the same compound, in the test with Cavia porcellus [4], the ED50 was 22.8 µmol/kg.
In the case of `O=C([O-])c1ccccc1C(=O)NCCSCC1O[C@@H]2O[C@@H]3C(CSCCNC(=O)c4ccccc4C(=O)[O-])O[C@H](O[C@@H]4C(CSCCNC(=O)c5ccccc5C(=O)[O-])O[C@H](O[C@@H]5C(CSCCNC(=O)c6ccccc6C(=O)[O-])O[C@H](O[C@@H]6C(CSCCNC(=O)c7ccccc7C(=O)[O-])O[C@H](O[C@@H]7C(CSCCNC(=O)c8ccccc8C(=O)[O-])O[C@H](O[C@@H]8C(CSCCNC(=O)c9ccccc9C(=O)[O-])O[C@H](O[C@@H]9C(CSCCNC(=O)c%10ccccc%10C(=O)[O-])O[C@H](O[C@H]1C(O)C2O)C(O)C9O)C(O)C8O)C(O)C7O)C(O)C6O)C(O)C5O)C(O)C4O)C(O)C3O.[Na+].[Na+].[Na+].[Na+].[Na+].[Na+].[Na+].[Na+]` (stereo partly specified), the Max reversal came out at 94.5% in the test on Cavia porcellus [1] and 88.3% in the test filed under Mus musculus [7]. Further, the EC50 in the test filed under Mus musculus [3] amounted to 0.1 µM. The ED50 with Cavia porcellus [4] was found to be 0.09 µmol/kg.
Take `O=C([O-])c1cccc(SCC2O[C@@H]3O[C@@H]4C(CO)O[C@H](O[C@@H]5C(CO)O[C@H](O[C@@H]6C(CO)O[C@H](O[C@@H]7C(CO)O[C@H](O[C@@H]8C(CO)O[C@H](O[C@@H]9C(CO)O[C@H](O[C@@H]%10C(CO)O[C@H](O[C@H]2C(O)C3O)C(O)C%10O)C(O)C9O)C(O)C8O)C(O)C7O)C(O)C6O)C(O)C5O)C(O)C4O)c1.[Na+]` (stereo partly specified): the figures for the Max reversal in the test with Cavia porcellus [5] and in the test filed under Mus musculus [6] were 102.7% and 36.1%, respectively. Also, the EC50 in the test listed under Mus musculus [3] was more than 18 µM. In the test with Cavia porcellus [4], the ED50 was 2.41 µmol/kg.
With `O=C([O-])CCc1cccc(SCC2O[C@@H]3O[C@@H]4C(CO)O[C@H](O[C@@H]5C(CO)O[C@H](O[C@@H]6C(CO)O[C@H](O[C@@H]7C(CO)O[C@H](O[C@@H]8C(CO)O[C@H](O[C@@H]9C(CO)O[C@H](O[C@@H]%10C(CO)O[C@H](O[C@H]2C(O)C3O)C(O)C%10O)C(O)C9O)C(O)C8O)C(O)C7O)C(O)C6O)C(O)C5O)C(O)C4O)c1.[Na+]` (stereo partly specified), the Max reversal is listed as 3.9% in the test filed under Mus musculus [6] and 55.8% in the test with Cavia porcellus [8]. Also, the EC50 in the test listed under Mus musculus [3] was more than 18 µM. For the same compound, in the test with Cavia porcellus [4], the ED50 stood at 12.6 µmol/kg.
For the compound `O=C([O-])CCCCSCC1O[C@@H]2O[C@@H]3C(CSCCCCC(=O)[O-])O[C@H](O[C@@H]4C(CSCCCCC(=O)[O-])O[C@H](O[C@@H]5C(CSCCCCC(=O)[O-])O[C@H](O[C@@H]6C(CSCCCCC(=O)[O-])O[C@H](O[C@@H]7C(CSCCCCC(=O)[O-])O[C@H](O[C@@H]8C(CSCCCCC(=O)[O-])O[C@H](O[C@@H]9C(CSCCCCC(=O)[O-])O[C@H](O[C@H]1C(O)C2O)C(O)C9O)C(O)C8O)C(O)C7O)C(O)C6O)C(O)C5O)C(O)C4O)C(O)C3O.[Na+].[Na+].[Na+].[Na+].[Na+].[Na+].[Na+].[Na+]` (stereo partly specified), the Max reversal amounted to 98.9% in the test filed under Mus musculus [7] and 99% in the test on Cavia porcellus [9]. Besides, the EC50 in the test listed under Mus musculus [3] amounted to 1.8 µM. Further, the ED50 in the test on Cavia porcellus [4] is 0.07 µmol/kg.
With `O=C([O-])CCCSCC1O[C@@H]2O[C@@H]3C(CSCCCC(=O)[O-])O[C@H](O[C@@H]4C(CSCCCC(=O)[O-])O[C@H](O[C@@H]5C(CSCCCC(=O)[O-])O[C@H](O[C@@H]6C(CSCCCC(=O)[O-])O[C@H](O[C@@H]7C(CSCCCC(=O)[O-])O[C@H](O[C@@H]8C(CSCCCC(=O)[O-])O[C@H](O[C@@H]9C(CSCCCC(=O)[O-])O[C@H](O[C@H]1C(O)C2O)C(O)C9O)C(O)C8O)C(O)C7O)C(O)C6O)C(O)C5O)C(O)C4O)C(O)C3O.[Na+].[Na+].[Na+].[Na+].[Na+].[Na+].[Na+].[Na+]` (stereo partly specified), the Max reversal in the test filed under Mus musculus [2] is reported as 98.5%; in the test with Cavia porcellus [9], 93.4%. The EC50 in the test listed under Mus musculus [3] was 1.4 µM. For the same compound, the ED50 with Cavia porcellus [4] came out at 0.06 µmol/kg.
As to `O=C([O-])CCCSCC1O[C@@H]2O[C@@H]3C(CO)O[C@H](O[C@@H]4C(CO)O[C@H](O[C@@H]5C(CO)O[C@H](O[C@@H]6C(CO)O[C@H](O[C@@H]7C(CO)O[C@H](O[C@@H]8C(CO)O[C@H](O[C@@H]9C(CO)O[C@H](O[C@H]1C(O)C2O)C(O)C9O)C(O)C8O)C(O)C7O)C(O)C6O)C(O)C5O)C(O)C4O)C(O)C3O.[Na+]` (stereo partly specified), the Max reversal in the test filed under Mus musculus [6] was 14.4%. Also, the EC50 in the test filed under Mus musculus [3] is more than 18 µM.
Turning to `O=C([O-])CCCSCC1O[C@@H]2O[C@@H]3C(CSCCCC(=O)[O-])O[C@H](O[C@@H]4C(CSCCCC(=O)[O-])O[C@H](O[C@@H]5C(CSCCCC(=O)[O-])O[C@H](O[C@@H]6C(CSCCCC(=O)[O-])O[C@H](O[C@@H]7C(CSCCCC(=O)[O-])O[C@H](O[C@H]1C(O)C2O)C(O)C7O)C(O)C6O)C(O)C5O)C(O)C4O)C(O)C3O.[Na+].[Na+].[Na+].[Na+].[Na+].[Na+]` (stereo partly specified), the Max reversal in the test on Cavia porcellus [5] was determined as 3.4%; in the test listed under Mus musculus [6], 5.3%. Besides, the EC50 in the test listed under Mus musculus [3] is more than 18 µM. The ED50 with Cavia porcellus [4] is more than 16 µmol/kg.
